In general, inhibition refers to the relative decrease from the control value, in per cent. One may read the IC50 as the point on the concentration scale where inhibition reaches its midpoint.

Experiment [1] has as its target T1, C-X-C chemokine receptor type 4 (Homo sapiens, UniProt P61073). The experiment can be described thus: Displacement of [125I]-CXCL12 from human CXCR4 receptor expressed in HEK293T cell membranes at 100 uM after 2 hrs by scintillation counting analysis relative to IT1t. Summed up: (§1)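 Membranes (5 µg/well) from HEK293T transiently transfected with hCXCR4, incubated 2 h at 25 °C with 50 pM ¹²⁵I-CXCL12 in HEPES pH 7.4 buffer with CaCl₂, MgCl₂, NaCl, 1% BSA. Filtration through PEI-soaked GF/C, then scintillation counting. Non-specific binding defined by 10⁻⁵ M IT1t; three-parameter fit for pIC₅₀. Single-point displacement at 100 μM vs IT1t (100%). N = 3, triplicate.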
In general terms: Loss of bound radioactivity is the signal in a displacement assay; it reports binding, not function.

Experiment [2] deals with T1, C-X-C chemokine receptor type 4. The experiment can be described thus: Displacement of [125I]-CXCL12 from human CXCR4 receptor expressed in HEK293T cell membranes after 2 hrs by scintillation counting analysis. In a few lines: as §1
Experiment [3] has the same target. The experiment can be described thus: Displacement of [125I]-CXCL12 from human CXCR4 receptor expressed in HEK293T cell membranes at 63 uM after 2 hrs by scintillation counting analysis relative to IT1t. Summed up:
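hCXCR4 membranes from transiently transfected HEK293T, competing against ¹²⁵I-CXCL12 at 40 pM, 2 h at 25 °C, filtration and scintillation counting. Percentage displacement by ligand at 63 μM relative to IT1t at 63 μM (100%). N = 3, triplicate.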

Experiment [4] shares this target. The experiment in a line: Antagonist activity at human DEF3-fused CXCR4 receptor expressed in HEK293T cells co-expressing DAN1-HA-Galphaq/i5 assessed as inhibition of CXCL12-induced IP3 accumulation after 90 mins in presence of [3H]-myo-inositol by scintillation counting analysis. In kind it is functional, cell-based. In a few lines:
(§2)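 HEK293T co-transfected (PEI) with CXCR4 and HA-Gαq/i5, moved next day to poly-L-lysine wells and labelled overnight with 1 µCi/mL [³H]-myo-inositol in inositol-free DMEM. Antagonist dilutions with 10 nM CXCL12, 10 mM LiCl, 0.05% BSA in HEPES saline pH 7.4, 1.5 h at 37 °C. InsP isolated on […] columns, then scintillation counted. Single-point at 100 μM vs IT1t; N ≥ 3, triplicate.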

The target is the same in experiment [5]. The experiment can be described thus: Displacement of CXCL12-red from human NLuc-tagged CXCR4 receptor expressed in HEK293T cell membranes at 100 uM after 2 hrs by NanoBRET assay relative to IT1t. In a few lines:
(§3)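 Membranes (10 µg/well) from HEK293G cells stably expressing sig-NLuc–CXCR4 (G418-selected), in HBSS pH 7.4. CXCL12-red (50 nM) and competitor added together, 2 h at 37 °C; 10 µM furimazine, emissions at 460 and >610 nm read 5 min later, BRET ratio >610/460. Normalized to buffer (0%) and IT1t (100%); N = 3, triplicate.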

The target is the same in experiment [6]. The experiment can be described thus: Antagonist activity at human DEF3-RLuc fused CXCR4 receptor expressed in HEK293T cells co-expressing DEF3-Beta-arrestin-2-mVenus assessed as inhibition of CXCL12-induced beta-arrestin2 recruitment preincubated for 60 mins followed by CXCL12 addition measured after 20 mins by BRET assay. It counts as cell-based. For orientation: Arrestin recruitment assays detect the binding of arrestin to an activated receptor.

The target is the same in experiment [7]. The experiment can be described thus: Antagonist activity at human DEF3-RLuc fused CXCR4 receptor expressed in HEK293T cells co-expressing DEF3-Beta-arrestin-2-mVenus assessed as inhibition of CXCL12-induced beta-arrestin2 recruitment at 100 uM preincubated for 60 mins followed by CXCL12 addition measured after 20 mins by BRET assay relative to IT1t. In kind it is cell-based. Summed up: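 HEK293T cells transiently co-transfected (PEI) with hCXCR4-RLuc and β-arrestin-2-mVenus, assayed two days later in HBSS. Compound given 60 min before 10 nM CXCL12 with 5 µM coelenterazine-h; RLuc (480 nm) and 540 nm read after 20 min. BRET ratio expressed as fold over vehicle. Single-concentration inhibition at 100 μM, IT1t as 100%. N = 3, triplicate.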

Experiment [8] has the same target. The experiment can be described thus: Non-competitive antagonist activity at human CXCR4 receptor expressed in HEK293T cells co-expressing galphai1 assessed as inhibition of CXCL12-induced receptor activation up to 100 uM preincubated for 30 mins followed by CXCL12 addition and measured after 20 mins by FRET assay. It counts as cell-based. In a few lines:
(§4)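 HEK293T transfected (Effectene) with CXCR4 and a Gαi1 FRET sensor, seeded on poly-D-lysine, read 24 h later at 37 °C in HEPES buffer pH 7.3. Antagonist at 0.1, 1, 10 or 100 µM (final, from DMSO) for 30 min, 5 min pre-read, then increasing CXCL12, FRET read 20 min (ex 420, em 485/540 nm). CXCL12 curves built per antagonist level; 3–5 repeats.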

Experiment [9] has the same target. The experiment in a line: Antagonist activity at human DEF3-fused CXCR4 receptor expressed in HEK293T cells co-expressing DAN1-HA-Galphaq/i5 assessed as inhibition of CXCL12-induced IP3 accumulation at 100 uM after 90 mins in presence of [3H]-myo-inositol by scintillation counting analysis relative to IT1t. In kind it is functional, cell-based. Summed up:
as §2

The target is the same in experiment [10]. The experiment in a line: Displacement of CXCL12-red from human NLuc-tagged CXCR4 receptor expressed in HEK293T cell membranes after 2 hrs by NanoBRET assay. Summed up: as §3
Background: Bioluminescence resonance energy transfer reports proximity on the nanometre scale.

Experiment [11] has the same target. The experiment can be described thus: Competitive antagonist activity at human CXCR4 receptor expressed in HEK293T cells co-expressing galphai1 assessed as inhibition of CXCL12-induced receptor activation up to 100 uM preincubated for 30 mins followed by CXCL12 addition and measured after 20 mins by FRET assay. In kind it is cell-based. In a few lines:
as §4

Structures are written as SMILES. Calls of active or inactive are those of the source. The rule behind the calls is not given here.

T1 sequence (P61073 whole entry): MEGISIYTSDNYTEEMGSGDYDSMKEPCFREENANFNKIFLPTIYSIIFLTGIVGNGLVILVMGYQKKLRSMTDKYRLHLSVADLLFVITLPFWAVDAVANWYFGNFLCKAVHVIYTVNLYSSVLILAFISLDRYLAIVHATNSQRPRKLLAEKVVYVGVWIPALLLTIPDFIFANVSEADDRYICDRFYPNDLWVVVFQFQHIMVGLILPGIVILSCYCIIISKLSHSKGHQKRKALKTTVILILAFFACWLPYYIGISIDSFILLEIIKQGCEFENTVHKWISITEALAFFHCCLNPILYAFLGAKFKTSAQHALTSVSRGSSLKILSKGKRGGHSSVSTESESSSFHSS

As to `Cc1cccc(CNCC2CCN(Cc3cccc(Cl)c3)CC2)c1`, the inhibition in experiment [1] is 86%. This compound gave an IC50 in experiment [2] of 2510 nM.

Regarding `CCCNCC1CCN(Cc2ccccc2C)CC1`, the inhibition in [3] is above 50%.

`CCC[C@H](C)c1cc(CN(C)C)c(O)cc1CN(C)C`: the inhibition in experiment [3] is above 50%.

With `Cc1cccc(CNCC2CCN(Cc3c(Cl)cccc3Cl)CC2)c1`, in [1], the inhibition amounted to 60%. In addition, the IC50 in [2] was 251 nM.

As to `Cc1cccc(CNCC2CCN(Cc3ccccc3Cl)CC2)c1`, the half-inhibitory concentration (IC50) was 1000 nM in experiment [4], 3160 nM in [6], 158 nM in experiment [2] and 1000 nM in [10]. For the same compound, the inhibition result was “Dose-dependent effect” in experiment [4]; 73% in experiment [5]; 97% in experiment [7]; 87% in experiment [9]; 63% in [1]. Also, the inhibition result in experiment [8] is “Active”.

With `CN(C)CCCNCc1ccc(Cl)c(Cl)c1`, in experiment [3], the inhibition is 70%. In [2], this compound had an IC50 above 10000 nM.

`COc1ccccc1CN1CCC(CNCc2cccc(C)c2)CC1`: the inhibition in experiment [1] amounted to 84%. Further, the half-inhibitory concentration (IC50) in experiment [2] was 794 nM.

Regarding `Clc1ccccc1CNCC1CCN(Cc2ccccc2Cl)CC1`, in experiment [1], the inhibition was 80%. The same compound had a half-inhibitory concentration (IC50) in [2] of 200 nM.

Take `NCC1CCN(CC2CCCCC2)CC1`: the inhibition in [1] amounted to 59%. The same compound gave a half-maximal inhibitory concentration (IC50) in experiment [2] above 10000 nM.

On to `Oc1ccc(CN2CCC(CNCc3ccccc3)CC2)cc1`, for which the IC50 in experiment [4] is above 31600 nM; in [6], above 31600 nM; in experiment [2] it was above 10000 nM. The inhibition in experiment [1] turned out to be 65%.

Turning to `NCC1CCN(Cc2ccc(Cl)c(Cl)c2)CC1`, the inhibition in experiment [1] was found to be 67%. Further, the 50% inhibitory concentration (IC50) in experiment [2] is above 10000 nM.

On to `c1ccc(CNCC2CCN(Cc3ccccc3)CC2)cc1`, for which, in experiment [1], the inhibition was found to be 72%. In addition, in [2], the IC50 is 10000 nM.

In the case of `COc1ccccc1CN1CCC(CNCc2ccccc2)CC1`, the inhibition in experiment [1] is 85%. This compound gave an IC50 in experiment [2] of 2510 nM.

Consider `COc1ccccc1CN1CCC(CN)CC1`, for which, in experiment [1], the inhibition came to 67%. In experiment [2], this compound gave a half-inhibitory concentration (IC50) above 10000 nM.

On to `Clc1ccccc1CN1CCC(CNCc2ccccc2)CC1`, for which the IC50 is 2000 nM in experiment [4], 3980 nM in [6], 316 nM in [2] and 794 nM in experiment [10]. Also, the inhibition result in experiment [4] is “Dose-dependent effect”; in [5], 84%; in experiment [7], 103%; in experiment [9], 93%; in [1], 87%. In addition, the inhibition entry in [11] was “Active”.

`Cc1cccc(CNCC2CCN(Cc3cccc(Cl)c3Cl)CC2)c1`: the inhibition in experiment [1] came to 74%. For the same compound, in [2], the concentration for half-maximal inhibition (IC50) was 794 nM.

As to `Oc1ccc(CNCC2CCN(Cc3ccccc3Cl)CC2)cc1`, in [1], the inhibition was found to be 98%. The same compound gave an IC50 in experiment [2] of 316 nM.

In the case of `NCCC1CCN(Cc2ccccc2Cl)CC1`, the inhibition in experiment [1] is 56%. The compound also had an IC50 in [2] above 10000 nM.

With `Clc1ccccc1CN1CCC(CNCc2cccnc2)CC1`, the inhibition in experiment [1] is 89%. Besides, the IC50 in [2] was 2000 nM.

With `Cc1cccc(CNCC2CCN(Cc3ccc(Cl)cc3)CC2)c1`, the inhibition in experiment [1] amounted to 86%. Further, the IC50 in experiment [2] was 10000 nM.

Consider `Clc1ccccc1CN1CCC(CNCc2cccc(Cl)c2Cl)CC1`, for which, in experiment [1], the inhibition amounted to 13%. The compound also showed an IC50 in experiment [2] of 2510 nM.

Consider `Cc1ccccc1CN1CCC(CN)CC1`, for which, in experiment [1], the inhibition came out at 81%. Also, in experiment [2], the IC50 was above 10000 nM.

As for `Clc1ccc(CNCC2CCN(Cc3ccccc3Cl)CC2)cc1`, in [1], the inhibition was 80%. The compound further gave a 50% inhibitory concentration (IC50) in experiment [2] of 631 nM.

For the compound `c1cc(CN2CCCNCCNCCCNCC2)ccc1CN1CCCNCCNCCCNCC1`, the inhibition result in experiment [11] is “Active”.

As to `Clc1cccc(CNCC2CCN(Cc3ccccc3Cl)CC2)c1`, the inhibition in experiment [1] is 65%. Also, the 50% inhibitory concentration (IC50) in experiment [2] is 316 nM.

As to `Clc1ccccc1CN1CCC(CNCc2ccc3ccccc3c2)CC1`, the inhibition in experiment [1] was 78%. Further, the IC50 in experiment [2] was 501 nM.

Consider `Clc1ccccc1CN1CCC(CNCc2ccc3c(c2)OCO3)CC1`, for which the inhibition in experiment [1] amounted to 72%. For the same compound, the concentration for half-maximal inhibition (IC50) in experiment [2] is 251 nM.

As to `CCc1cccc(CNCC2CCN(Cc3ccccc3OC)CC2)c1`, the inhibition in experiment [1] stood at 81%. In addition, in [2], the IC50 was 794 nM.

For the compound `Clc1ccccc1CN1CCC(CNCC2CCCCC2)CC1`, the inhibition in experiment [1] stood at 77%. This compound showed an IC50 in experiment [2] of 3160 nM.

Turning to `NCC1CCN(Cc2ccccc2Cl)CC1`, in experiment [3], the inhibition was 69%. The IC50 in [2] was 10000 nM.

As to `Clc1ccccc1CN1CCC(CNCc2c[nH]cn2)CC1`, in experiment [1], the inhibition was 96%. Further, the IC50 in experiment [2] is 1000 nM.

Take `COc1ccc(CNCC2CCN(Cc3ccccc3Cl)CC2)cc1`: the inhibition in [1] amounted to 88%. The half-maximal inhibitory concentration (IC50) in [2] is 1260 nM.

`Clc1ccccc1CN1CCC(CNCc2cccc(-c3ccccc3)c2)CC1`: the concentration for half-maximal inhibition (IC50) in experiment [4] was 1260 nM; in [6], 2510 nM; in [2], 501 nM; in experiment [10] it was 631 nM. The inhibition entry in experiment [4] is “Dose-dependent effect”; in [5], 98%; in experiment [7], 102%; in experiment [9], 94%; in experiment [1] it was 98%. The inhibition result in experiment [8] is “Active”.

Regarding `Cc1ccc(CNCC2CCN(Cc3ccccc3Cl)CC2)cc1`, the inhibition in [1] was found to be 62%. This compound had an IC50 in experiment [2] of 1000 nM.

Consider `Cc1ccccc1CNCC1CCN(Cc2ccccc2Cl)CC1`, for which the inhibition in [1] was 72%. In addition, the IC50 in experiment [2] was 251 nM.

The values are drawn from ChEMBL document CHEMBL4382250, “Structure-based exploration and pharmacological evaluation of N-substituted piperidin-4-yl-methanamine CXCR4 chemokine receptor antagonists” (Eur J Med Chem, 2019).
